According to ChEMBL document CHEMBL4680111, “Target Validation and Identification of Novel Boronate Inhibitors of the Plasmodium falciparum Proteasome” (J Med Chem, 2018):
Activity calls are given as the source filed them. No cut-off for these calls is given here.

What was measured:
Plasmodium falciparum = assay: Inhibition of proteasome in Plasmodium falciparum trophozoite stage transfected with GFP-DD assessed as reduction in GFP-DD fusion protein degradation at 0.2 to 0.5 uM incubated for 3 hrs in absence of Shield-1 by Western blot analysis; settings: dose 0.2-0.5 µM
How it was run: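 GFP-DD reporter parasites were held in Shield-1 for 24 h, then washed out. Trophozoites at 5% hematocrit and 5% parasitemia were exposed to compound for 3 h at 37°C. Saponin-isolated parasites were lysed and blotted with anti-GFP (1:1000), with anti-PfBiP as loading control. Representative of four independent experiments.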

[1] = Binding affinity to Plasmodium falciparum 20S proteasome beta 5 subunit assessed as equilibrium constant using fluorogenic peptide Ac-WLA-AMC as substrate in presence of PA28alpha by fluorescence based microplate reader assay

SMILES | inhibition (Plasmodium falciparum) | Ki [1]
CC(=O)N1CCC[C@@H]1C(=O)N[C@@H](C)C(=O)N[C@@H](Cc1ccccc1)B(O)O | Active | 
CC(C)C[C@H](NC(=O)[C@H](Cc1ccccc1)NC(=O)Cc1ccc(O)cc1)B(O)O |  | 4.3 nM
